# Reference: ChEMBL document CHEMBL1136744, “Synthesis and activity of substituted 2-phenylquinolin-4-amines, antagonists of immunostimulatory CpG-oligodeoxynucleotides” (J Med Chem, 2003)
# Test: Ability to reverse action of CpG-ODN on WEHI 231 murine B-cell lymphoma cells
# Format: functional, cell-based, Mus musculus
# Outline: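 WEHI 231 murine B-lymphoma cells at 2 × 10⁵ per mL; anti-surface IgM (10 μg/mL) kills them, and CpG-ODN 1760 (6 µg/mL) reverses this. Compounds were added in triplicate at 3-fold dilutions, with or without anti-IgM. Cells were incubated 16 h at 37 °C, then pulsed with 0.5 μCi ³H-thymidine for 4 h. The concentration halving the CpG-ODN effect was read graphically from log dose-response plots. Quinacrine served as internal control.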
row,Structure (SMILES),Log 1/EC50
1,CN(C)CCCCNc1cc(-c2ccc(N3CCCCC3)cc2)nc2ccccc12,7.33
2,Cc1ccc(-c2cc(NCCCCCO)c3ccccc3n2)cc1,5.74
3,CN1CCN(c2ccc(-c3cc(NCCCN4CCOCC4)c4ccccc4n3)cc2)CC1,8.66
4,CN1CCN(c2ccc(-c3cc(NCCCCN4CCCC4)c4ccccc4n3)cc2)CC1,8.26
5,Cc1ccc(-c2cc(NCCCN3CCN(C)CC3)c3ccccc3n2)cc1,7.86
6,CN(C)CCCNc1cc(-c2ccc(CN3CCN(C)CC3)cc2)nc2ccccc12,8.04
7,CN(C)CCCCNc1cc(-c2ccc(F)cc2)nc2ccccc12,7.76
8,CN1CCN(c2ccc(-c3cc(NCCC4CCCN4C)c4ccccc4n3)cc2)CC1 (stereo unspecified),8.7
9,CCN1CCCC1CNc1cc(-c2cccc(C)c2)nc2ccccc12 (stereo unspecified),7.66
10,Cc1cccc(-c2cc(NCCCN3CCN(C)CC3)c3ccccc3n2)c1,7.56
11,CCN1CCCC1CNc1cc(-c2ccc(C)cc2)nc2ccccc12 (stereo unspecified),7.66
12,CN(C)CCCCNc1cc(-c2ccc(N3CCN(C)CC3)cc2)nc2ccccc12,8.91
13,CN1CCN(c2ccc(-c3cc(NCCN4CCCC4)c4ccccc4n3)cc2)CC1,8.62
14,CN1CCN(CCNc2cc(-c3ccc(N4CCN(C)CC4)cc3)nc3ccccc23)CC1,8.82
15,Cc1ccc(-c2cc(NCCN(C)C)c3ccccc3n2)cc1,7.91
16,Cc1ccc(-c2cc(NCCCN(C)C)c3ccccc3n2)cc1,7.94
17,CCN(CC)CCNc1cc(-c2cccc(C)c2)nc2ccccc12,7.65
18,CN1CCN(Cc2cccc(-c3cc(NCCC4CCCN4C)c4ccccc4n3)c2)CC1 (stereo unspecified),8.11
19,CN1CCN(Cc2cc(Nc3cc(-c4ccc(N5CCN(C)CC5)cc4)nc4ccccc34)cc(CN3CCN(C)CC3)c2O)CC1,8.85
20,CN(C)CCNc1cc(-c2ccc(N3CCN(C)CC3)cc2)nc2ccccc12,9.12
21,NCCCCCNc1cc(-c2ccc(F)cc2)nc2ccccc12,7.81
22,CN1CCN(Cc2cc(Nc3cc(-c4ccc(F)cc4)nc4ccccc34)cc(CN3CCN(C)CC3)c2O)CC1,8.76
23,Fc1ccc(-c2cc(NCCCN3CCOCC3)c3ccccc3n2)cc1,7.17
24,CN(C)CCCCCNc1cc(-c2ccc(N3CCN(C)CC3)cc2)nc2ccccc12,8.84
25,CN(C)CCNc1cc(-c2ccc(CN3CCN(C)CC3)cc2)nc2ccccc12,8.15
26,CN(C)CCCNc1cc(-c2ccc(N3CCN(C)CC3)cc2)nc2ccccc12,9

row,Structure (SMILES),Log 1/EC50
1,CN(C)CCNc1cc(-c2ccc(N3CCCCC3)cc2)nc2ccccc12,8.27
2,Cc1ccc(-c2cc(NCCCn3ccnc3)c3ccccc3n2)cc1,6.98
3,CN1CCN(CCCNc2cc(-c3ccc(CN4CCN(C)CC4)cc3)nc3ccccc23)CC1,8.17
4,OCCCCCNc1cc(-c2ccc(F)cc2)nc2ccccc12,5.16
5,Cc1ccc(-c2cc(Nc3cc(CN4CCN(C)CC4)c(O)c(CN4CCN(C)CC4)c3)c3ccccc3n2)cc1,8.84
6,Cc1cccc(-c2cc(NCCCn3ccnc3)c3ccccc3n2)c1,6.71
7,Cc1ccc(-c2cc(OCCN(C)C)c3ccccc3n2)cc1,5.88
8,CN1CCN(Cc2ccc(-c3cc(NCCN4CCCC4)c4ccccc4n3)cc2)CC1,8.49
9,CN1CCN(Cc2cc(Nc3cc(-c4ccc(F)cc4)nc4ccccc34)ccc2O)CC1,7.67
10,CN1CCCC1CCNc1cc(-c2ccc(F)cc2)nc2ccccc12 (stereo unspecified),7.88
11,Cc1ccc(-c2cc(Nc3ccc(O)c(CN4CCN(C)CC4)c3)c3ccccc3n2)cc1,7.88
12,CCN(CC)CCNc1cc(-c2ccc(C)cc2)nc2ccccc12,7.73
13,Fc1ccc(-c2cc(NCCN3CCCC3)c3ccccc3n2)cc1,7.62
14,Cc1cccc(-c2cc(NCCN(C)C)c3ccccc3n2)c1,7.74
15,CCN1CCCC1CNc1cc(-c2ccc(F)cc2)nc2ccccc12 (stereo unspecified),7.77
16,Cc1ccc(-c2cc(NCCCN3CCOCC3)c3ccccc3n2)cc1,7.57
17,CN1CCN(Cc2cccc(-c3cc(NCCCn4ccnc4)c4ccccc4n3)c2)CC1,6.92
18,Cc1cccc(-c2cc(NCCC3CCCN3C)c3ccccc3n2)c1 (stereo unspecified),7.85
19,Cc1cccc(-c2cc(NCCCN(C)C)c3ccccc3n2)c1,7.88
20,CN(C)CCCNc1cc(-c2ccc(N3CCCCC3)cc2)nc2ccccc12,7.8
21,Cc1cccc(-c2cc(OCCN(C)C)c3ccccc3n2)c1,5.51
22,Cc1cccc(-c2cc(NCCCN3CCOCC3)c3ccccc3n2)c1,7.3
23,Fc1ccc(-c2cc(NCCCCN3CCCC3)c3ccccc3n2)cc1,7.68
24,CN(C)CCCNc1cc(-c2ccc(F)cc2)nc2ccccc12,7.86
25,CN1CCN(CCNc2cc(-c3ccc(F)cc3)nc3ccccc23)CC1,7.73
